Assay results as given in ChEMBL document CHEMBL2406967, “Contribution of Cage-Shaped Structure of Physalins to Their Mode of Action in Inhibition of NF-κB Activation” (ACS Med Chem Lett, 2013).
Activity calls are given as the source filed them. No cut-off for these calls is given here.

Columns and labels:
[1] = Inhibition of TNFalpha-induced NF-kappaB activation (unknown origin) expressed in human HeLa cells pretreated 30 mins before TNFalpha addition after 7 hrs by luciferase reporter gene assay; assay type: cell-based
Summary of the method: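 HeLa cells stably transfected with an NF-κB reporter construct, stimulated with TNF-α; IC50 values are means of three independent experiments, with standard deviation.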

[2] = molecular target: T1, NF-kappa-B inhibitor alpha (Homo sapiens) (UniProt P25963); assay: Inhibition of TNFalpha-induced IkappaBalpha (unknown origin) degradation expressed in human HeLa cells at 50 uM pretreated […] before TNFalpha addition […] by ELISA; assay type: cell-based
T1 sequence (whole entry): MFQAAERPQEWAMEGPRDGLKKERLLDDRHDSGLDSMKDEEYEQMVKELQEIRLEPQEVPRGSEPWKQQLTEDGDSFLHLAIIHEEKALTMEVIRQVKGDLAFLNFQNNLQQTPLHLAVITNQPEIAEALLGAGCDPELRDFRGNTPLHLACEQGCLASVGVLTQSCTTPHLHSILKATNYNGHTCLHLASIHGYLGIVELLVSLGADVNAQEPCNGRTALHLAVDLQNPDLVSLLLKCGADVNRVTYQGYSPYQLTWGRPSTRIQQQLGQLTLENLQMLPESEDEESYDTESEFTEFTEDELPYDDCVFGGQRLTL

HeLa [3] = assay: Inhibition of NF-kappaB (unknown origin) expressed in human HeLa cells assessed as inhibition of TNFalpha-induced p50 nuclear translocation pretreated 30 mins before TNFalpha addition measured after 15 mins by Western blot analysis
HeLa [4] = assay: Inhibition of NF-kappaB (unknown origin) expressed in human HeLa cells assessed as inhibition of TNFalpha-induced RelA nuclear translocation pretreated 30 mins before TNFalpha addition measured after 15 mins by Western blot analysis
HeLa [5] = assay: Ratio of IC50 for TNFalpha-induced NF-kappaB (unknown origin) activation expressed in human HeLa cells to IC50 for TNFalpha-induced IkappaBalpha (unknown origin) phosphorylation expressed in human HeLa cells; assay type: cell-based
HeLa [6] = assay: Inhibition of NF-kappaB (unknown origin) expressed in human HeLa cells assessed as inhibition of TNFalpha-induced DNA binding of p50 pretreated 30 mins before TNFalpha addition measured after 30 mins by EMSA
HeLa [7] = assay: Inhibition of NF-kappaB (unknown origin) expressed in human HeLa cells assessed as inhibition of TNFalpha-induced DNA binding of RelA pretreated 30 mins before TNFalpha addition measured after 30 mins by EMSA
HeLa [8] = assay: Inhibition of NF-kappaB (unknown origin) expressed in human HeLa cells assessed as inhibition of TNFalpha-induced p50 nuclear translocation at 100 uM […] by Western blot analysis; assay type: cell-based
Summary of the method: (§1)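 HeLa cells pretreated 30 min with a range of compound concentrations or DMSO, then stimulated with TNF-α (50 ng/mL) for 15 min. Cytoplasmic and nuclear fractions were immunoblotted for RelA and p50. Tubulin marked the cytoplasmic fraction and PARP the nuclear fraction.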

HeLa [9] = assay: Inhibition of NF-kappaB (unknown origin) expressed in human HeLa cells assessed as inhibition of TNFalpha-induced RelA nuclear translocation at 100 uM […] by Western blot analysis; assay type: cell-based; summary of the method: as §1

Row | SMILES | IC50 [1] | inhibition [2] | further results
1 | CC1=C(C)C(=O)O[C@@H]([C@](C)(O)[C@H]2CC[C@@]3(O)[C@@H]4CC=C5CC=CC(=O)[C@]5(C)[C@H]4CC[C@]23C)C1 | 20.7 µM |  | 
2 | C=C1C(=O)O[C@@H]2C[C@@]1(C)[C@@H]1C(=O)[C@]3(O)O[C@]14[C@@]2(C)OC(=O)[C@@]4(O)CC[C@H]1[C@H]3CC=C2CC=CC(=O)[C@@]21C | 6.54 µM | 0.8% | inhibition (HeLa [3]): Dose-dependent effect; inhibition (HeLa [4]): Dose-dependent effect
3 | C[C@H]1C(=O)OC[C@H]1C[C@@H](O)[C@](C)(O)[C@]1(O)CC[C@@]2(O)[C@@H]3CC=C4CC=CC(=O)[C@]4(C)[C@H]3CC[C@]12C | 33.2 µM |  | 
4 | C[C@H]1C(=O)OC[C@H]1C[C@@H](O)[C@](C)(O)[C@@]1(O)CC[C@@]2(O)[C@@H]3CC=C4CC=CC(=O)[C@]4(C)[C@H]3CC[C@]12C | 32.4 µM |  | 
5 | C[C@]12C(=O)C=CCC1=CC[C@@H]1[C@@H]2CC[C@]2(O)C(=O)O[C@@]3(C)[C@H]4C[C@]5(C)[C@@H](CO[C@@]16O[C@@]32[C@H]5C6=O)C(=O)O4 [PHYSALIN B] | 6.07 µM | 7% | inhibition (HeLa [6]): Dose-dependent effect; inhibition (HeLa [7]): Dose-dependent effect; inhibition (HeLa [3]): Dose-dependent effect; inhibition (HeLa [4]): Dose-dependent effect
6 | C[C@@]12C[C@H]3OC(=O)[C@@H]1CO[C@]14O[C@]5([C@H]2C1=O)[C@@](O)(CC[C@H]1[C@H]4C[C@H]2O[C@]24CC=CC(=O)[C@]14C)C(=O)O[C@@]35C [PHYSALIN F] | 2.53 µM | 45.2% | Ratio IC50 (HeLa [5]): 10
7 | C[C@@]12C[C@H]3OC(=O)[C@@H]1CO[C@@]14O[C@]5(C2C1=O)[C@@](O)(CC[C@H]1[C@H]4C[C@@H]2O[C@@]24CC=CC(=O)[C@]14C)C(=O)O[C@@]35C [PHYSALIN J] | 36.2 µM |  | 
8 | CC1=C(C)C(=O)O[C@@H]([C@](C)(O)[C@]2(O)CC[C@@]3(O)[C@@H]4C[C@H]5O[C@]56CC=CC(=O)[C@]6(C)[C@H]4CC[C@]23C)C1 [WITHANOLIDE E] | 0.98 µM | 46.8% | Ratio IC50 (HeLa [5]): 10
9 | CC1=C(C)C(=O)O[C@@H]([C@](C)(O)[C@]2(O)CC[C@@]3(O)[C@@H]4CC=C5CC=CC(=O)[C@]5(C)[C@H]4CC[C@]23C)C1 [WITHANOLIDE F] | 2 µM |  | inhibition (HeLa [8]): Active; inhibition (HeLa [9]): Active; inhibition (HeLa [6]): Dose-dependent effect; inhibition (HeLa [7]): Dose-dependent effect

The next lines start with results.

Row | IC50 [1] | SMILES | inhibition [2] | further results
10 | 20.8 µM | CC1=C(C)C(=O)O[C@@H]([C@](C)(O)C2=CC[C@@]3(O)[C@@H]4CC=C5CC=CC(=O)[C@]5(C)[C@H]4CC[C@]23C)C1 |  | 
11 | 11.4 µM | C[C@]12C(=O)C=CCC1=C[C@@H](O)[C@@H]1[C@@H]2CC[C@@]2(O)C(=O)O[C@@]3(C)[C@H]4C[C@]5(C)[C@@H](CO[C@@]16O[C@]23[C@H]5C6=O)C(=O)O4 | -3.8% | 
12 | > 50 µM | C[C@]12C(=O)C=CCC1=CC[C@@H]1[C@@H]2CC[C@]2(O)C(=O)O[C@@]3(C)[C@H]4C[C@@](C)([C@@H]5C(=O)[C@]1(O)O[C@@]532)[C@](C)(O)C(=O)O4 |  | 
13 | 104 µM | C#C[C@]12O[C@H]3OC[C@H]4C(=O)O[C@H](C[C@@]4(C)[C@@H]1C3=O)[C@]2(C)O |  | 
14 | > 200 µM | C[C@@]12C[C@H]3OC(=O)[C@@H]1CO[C@@H]1O[C@@]4([C@H](O)C(=O)O[C@@]34C)[C@H]2C1=O |  | 
15 | > 200 µM | CC(=O)O[C@@H]1C(=O)O[C@@]2(C)[C@H]3C[C@]4(C)[C@@H](CO[C@@H]5O[C@]12[C@H]4C5=O)C(=O)O3 |  | 
16 | 43.6 µM | C[C@@]12C[C@H]3OC(=O)[C@@H]1CO[C@@H]1O[C@@]4([C@H](OCc5ccccc5)C(=O)O[C@@]34C)[C@H]2C1=O |  | 
17 | 85.8 µM | C=C1C(=O)O[C@@H]2C[C@@]1(C)[C@@H]1C(=O)[C@@H](O)O[C@@]13[C@H](OCc1ccccc1)C(=O)O[C@@]23C |  | 
18 | 4.38 µM | C[C@@]12C[C@H]3OC(=O)[C@]1(O)CO[C@]14O[C@@]5([C@H]2C1=O)[C@@]3(C)OC(=O)[C@@]5(O)CC[C@H]1[C@H]4C[C@H]2O[C@]23CC=CC(=O)[C@]13C [25-HYDROXY PHYSALIN F] | 29% | Ratio IC50 (HeLa [5]): 10
19 | > 50 µM | C[C@@]12C[C@H]3OC(=O)[C@]1(O)CO[C@]14O[C@@]5([C@H]2C1=O)[C@@]3(C)OC(=O)[C@@]5(O)CC[C@H]1[C@H]4C[C@@H]2O[C@@]23CC=CC(=O)[C@]13C [25-HYDROXY PHYSALIN J] |  | 
20 | 22.7 µM | C=C1C(=O)O[C@@H]2C[C@@]1(C)[C@@H]1C(=O)[C@]3(O)O[C@]14[C@@]2(C)OC(=O)[C@@]4(O)CC[C@H]1[C@H]3[C@H](O)C=C2CC=CC(=O)[C@@]21C [PHYSALIN A] | -3.4% | 
21 | > 50 µM | C[C@@H]1C(=O)O[C@@H]2C[C@@]1(C)[C@@H]1C(=O)[C@]3(O)O[C@]14[C@@]2(C)OC(=O)[C@@]4(O)CC[C@H]1[C@H]3[C@H](O)C=C2CC=CC(=O)[C@@]21C [PHYSALIN O] |  | 
